Calls of active or inactive are those of the source.

Data set [1] is filed under the species Canis familiaris. Put plainly: Percent change from control in the functional refractory period (FRP) at 10 uMconc. on Canine ventricular muscle fibre.; value ranges from -4-17. More on the design: species or system Canis lupus familiaris, Muscle tissue.
The species entered for data set [2] is Canis familiaris. Nature of the data set: Maximum percent change in conduction time (CT) at 100 uM concentration tested on Canine ventricular muscle fibre. It is filed as functional, Canis lupus familiaris, Muscle tissue. In a few lines:
(§1)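 Canine right ventricular papillary muscle strips were superfused at 36 ± 0.5 °C with saline gassed with 95% O2/5% CO2. Diastolic threshold was found with 2-ms stimuli at 4000 ms cycle length, then pacing at 4× threshold for 60 min equilibration. FRP was measured at 1000 ms cycle length by S1-S2 premature stimulus after every tenth S1. Conduction time came from a bipolar electrogram. Various compound concentrations were tested, one compound per strip, with vehicle controls. Percent change from control was taken at 10 µM, or the maximum change with its concentration; for N ≥ 3, mean with range.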

For data set [3], the species on record is Cavia porcellus. Put plainly: Concentration of compound ( ) which gives a 20% decrease in contractile force was tested on papillary muscle of guinea pig, activity was expressed as EC-20. The following applies: Muscle tissue. The data set is classed as functional. In a few lines: (§2)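 Contractile force measured in an isolated cardiac muscle preparation. Value is the concentration giving a 20% decrease in force of contraction. NR marks that this decrease was not reached. Values come from individual experiments; for N ≥ 3, the mean is given with the range.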

The species entered for data set [4] is Canis familiaris. Put plainly: Maximum percent change in functional refractory period (FRP) at 100 uM on Canine ventricular muscle fibre. More on the design: species or system Canis lupus familiaris, Muscle tissue. Summed up: as §1
The species entered for data set [5] is Canis familiaris. Put plainly: Maximum percent change in conduction time (CT) at 1 uM concentration tested on Canine ventricular muscle fibre. The data set is classed as functional, Canis lupus familiaris, Muscle tissue. In a few lines: as §1
Data set [6] is filed under the species Canis familiaris. Put plainly: Percent change in repolarization at 10 Purkinje fibers.; value ranges from 0-25. The data set is classed as functional, Canis lupus familiaris, Purkinje fiber. Summed up:
(§3)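 Canine Purkinje fibers were held in oxygenated (95% O2–5% CO2) physiological saline, pH 7.35–7.40, at 36 ± 0.5 °C and paced at 1.0 Hz with 2-ms pulses at twice diastolic threshold. Intracellular microelectrodes (3 M KCl) recorded Vmax and APD95 simultaneously. After up to 1 h of stabilization, compounds were tested from 10^-8 to 10^-3 M with 30 min per concentration. One compound per fiber, with vehicle controls. For N ≥ 3, values are the mean with the range.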

The species entered for data set [7] is Canis familiaris. Nature of the data set: Percent change from control in conduction time (CT) at 10 uM concentration tested on Canine ventricular muscle fibre.; M is minimal(<10% change in CT). It is filed as functional. To be noted: Canis lupus familiaris, Muscle tissue. In a few lines:
as §1

The species entered for data set [8] is Canis familiaris. Put plainly: (§4) Maximum Percent change from control in the rate of rise of phase 0 of the action potential at 100 uM concentration on Canine Purkinje fibers. More on the design: species or system Canis lupus familiaris, Purkinje fiber. In a few lines: (§5)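 Isolated canine Purkinje fibers were superfused with physiological saline gassed with 95% O2/5% CO2 (pH 7.35–7.40) at 36 ± 0.5 °C. Paced at 1.0 Hz with 2-ms pulses at twice diastolic threshold. After up to 1 h stabilization, compounds were tested over 10^-8 to 10^-3 M, 30 min per concentration, one compound per fiber, with vehicle controls. Intracellular microelectrodes (3 M KCl) recorded Vmax and APD95; maximum percent change from control is reported with its concentration.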

The species named for data set [9] is Canis familiaris. Put plainly: Percent change from control in the rate of rise of phase 0 of the action potential at 10 uM concentration on Canine Purkinje fibers.; value ranges from -32-3. On the set-up: species or system Canis lupus familiaris, Purkinje fiber. To be noted: dog, in vitro.
The species entered for data set [10] is Canis familiaris. Put plainly: Maximum percent change in repolarization at 30 uM concentration on Canine Purkinje fibers. The data set is classed as functional, Canis lupus familiaris, Purkinje fiber. Summed up:
as §5

Data set [11] is filed under the species Canis familiaris. Nature of the data set: Maximum percent change in repolarization at 100 uM concentration on Canine Purkinje fibers. It is filed as functional, Canis lupus familiaris, Purkinje fiber. In a few lines:
as §5

Data set [12] is filed under the species Canis familiaris. Nature of the data set: Maximum percent change in functional refractory period (FRP) at 0.1 uM on Canine ventricular muscle fibre. On the set-up: species or system Canis lupus familiaris, Muscle tissue. In a few lines:
as §1

Data set [13] is filed under the species Canis familiaris. Put plainly: Maximum percent change in conduction time (CT) at 10 uM concentration tested on Canine ventricular muscle fibre. It is filed as functional, Canis lupus familiaris, Muscle tissue. Summed up:
as §1

Data set [14] is filed under the species Canis familiaris. Put plainly: Maximum percent change in repolarization at 10 uM concentration on Canine Purkinje fibers. It is filed as functional, Canis lupus familiaris, Purkinje fiber. Summed up: as §5
The species entered for data set [15] is Canis familiaris. The data set is described as §4. The data set is classed as organism-based, Canis lupus familiaris, Purkinje fiber. To be noted: dog, in vitro. Summed up:
as §5

Data set [16] is filed under the species Canis familiaris. Nature of the data set: Maximum percent change in functional refractory period (FRP) at 100 uM on Canine ventricular muscle fibre.; value ranges from 5-18. More on the design: species or system Canis lupus familiaris, Muscle tissue. In a few lines: as §1
The species named for data set [17] is Canis familiaris. Nature of the data set: Percent change in conduction time (CT) at 10 uM concentration tested on Canine ventricular muscle fibre; value ranges from -14-6. It is filed as functional, Canis lupus familiaris, Muscle tissue.
Data set [18] is filed under the species Canis familiaris. Put plainly: Percent change from control in the functional refractory period (FRP) at 10 uM conc. on Canine ventricular muscle fibre.; value ranges from -5-3. On the set-up: species or system Canis lupus familiaris, Muscle tissue. Summed up:
as §1

For data set [19], the species on record is Canis familiaris. Nature of the data set: Percent change from control in the rate of rise of phase 0 of the action potential at 10 uM concentration on Canine Purkinje fibers.; value ranges from -13 - -2. The data set is classed as […], organism-based, Canis lupus familiaris, Purkinje fiber. To be noted: dog, in vitro.
The species named for data set [20] is Canis familiaris. Put plainly: Percent change in repolarization at 10 Purkinje fibers.; value ranges from -5 - 5. The data set is classed as functional, Canis lupus familiaris, Purkinje fiber. In a few lines: as §3
The species entered for data set [21] is Canis familiaris. Nature of the data set: Maximum Percent change from control in the rate of rise of phase 0 of the action potential at 30 uM concentration on Canine Purkinje fibers. On the set-up: species or system Canis lupus familiaris, Purkinje fiber. The following applies: dog, in vitro. In a few lines:
as §5

The species named for data set [22] is Canis familiaris. Nature of the data set: Percent change from control in the functional refractory period (FRP) at 10 uM conc. on Canine ventricular muscle fibre. More on the design: species or system Canis lupus familiaris, Muscle tissue. In a few lines:
as §1

The species entered for data set [23] is Canis familiaris. Put plainly: Percent change in repolarization at 10 Purkinje fibers. The data set is classed as functional, Canis lupus familiaris, Purkinje fiber. In a few lines: as §3
For data set [24], the species on record is Canis familiaris. Nature of the data set: Maximum Percent change from control in the rate of rise of phase 0 of the action potential at 100 uM concentration on Canine Purkinje fibers. The following applies: dog, in vitro.
The species entered for data set [25] is Canis familiaris. Nature of the data set: Percent change from control in the rate of rise of phase 0 of the action potential at 10 uM concentration on Canine Purkinje fibers. On the set-up: species or system Canis lupus familiaris, Purkinje fiber. To be noted: dog, in vitro.
For data set [26], the species on record is Cavia porcellus. Nature of the data set: Concentration of compound which gives a 20% decrease in contractile force was tested on papillary muscle of guinea pig, activity was expressed as EC-20. It is filed as functional. To be noted: Muscle tissue. In a few lines:
as §2

The species entered for data set [27] is Canis familiaris. Put plainly: Maximum percent change in repolarization at 1 uM concentration on Canine Purkinje fibers. The data set is classed as functional, Canis lupus familiaris, Purkinje fiber. In a few lines: as §5
The species named for data set [28] is Canis familiaris. Nature of the data set: Percent change in functional refractory period (FRP) at 10 uM on Canine ventricular muscle fibre. On the set-up: species or system Canis lupus familiaris, Muscle tissue.
The species entered for data set [29] is Canis familiaris. Nature of the data set: Percent change from control in the rate of rise of phase 0 of the action potential at 10 uM concentration on Canine Purkinje fibers.; value ranges from -36.0-1.0. More on the design: species or system Canis lupus familiaris, Purkinje fiber. To be noted: dog, in vitro.
The species entered for data set [30] is Canis familiaris. Nature of the data set: Percent change in repolarization at 10 Purkinje fibers; value ranges from 3-4. It is filed as functional, Canis lupus familiaris, Purkinje fiber. In a few lines: as §3
For data set [31], the species on record is Cavia porcellus. Put plainly: Concentration of compound which gives a 20% decrease in contractile force was tested from individual experiment on papillary muscle of guinea pig, activity was expressed as EC-20.; NR is not reached. The data set is classed as functional. The following applies: Muscle tissue. In a few lines: as §2
Data set [32] is filed under the species Canis familiaris. Nature of the data set: Maximum percent change in repolarization at 0.1 uM concentration on Canine Purkinje fibers. The data set is classed as functional, Canis lupus familiaris, Purkinje fiber. Summed up:
as §5

Data set [33] is filed under the species Cavia porcellus. Put plainly: Concentration of compound which gives a 20% decrease in contractile force was tested from individual experiments on papillary muscle of guinea pig, activity was expressed as EC-20. The data set is classed as functional. To be noted: Muscle tissue. In a few lines: as §2
The species named for data set [34] is Canis familiaris. Put plainly: Percent change from control in conduction time (CT) at uM concentration tested on Canine ventricular muscle fibre.; M is minimal(<10% change in CT). The data set is classed as functional. To be noted: Canis lupus familiaris; Muscle tissue. In a few lines: as §1
The species named for data set [35] is Canis familiaris. Nature of the data set: Maximum percent change in functional refractory period (FRP) at 1 uM on Canine ventricular muscle fibre. More on the design: species or system Canis lupus familiaris, Muscle tissue. In a few lines:
as §1

Data set [36] is filed under the species Canis familiaris. Put plainly: Percent change in repolarization at 10 Purkinje fibers.; value ranges from 5-16. It is filed as functional, Canis lupus familiaris, Purkinje fiber. Summed up: as §3
For data set [37], the species on record is Canis familiaris. Put plainly: Maximum Percent change from control in the rate of rise of phase 0 of the action potential at 10 uM concentration on Canine Purkinje fibers. To be noted: dog, in vitro. It is filed as functional, Canis lupus familiaris, Purkinje fiber. Summed up: as §5

Regarding `CCN(CC)CCCNC(=O)c1[nH]c(C)c(C)c1C`, the FRP was 5.7% in data set [1], 28% in data set [4] and 4% in data set [12]. Besides, the CT in data set [2] is 8%; in data set [5], 6%; in data set [7], “Minimal”; in data set [13] it was -9%. Further, the EC20 – broadly, the point of the concentration-response curve where the effect stands at 20% – in [3] was determined as 50 µM. In addition, the APD95 is 8.3% in [6], 26% in data set [10], -5% in [11] and 7% in data set [14]. Besides, the “Vmax (uM)” value in data set [8] is on record as -15%. Besides, the Vmax in [9] is on record as -14.3%.
For the molecule `CCN(CC)CCNC(=O)c1cc2cccc(O)c2[nH]1`, the CT is 16% in data set [2], -3.3% in data set [17], -3% in data set [5] and -14% in [13]. The results for the Vmax in data set [15], in data set [19] and in [21] were -35%, -7% and -19%, respectively. Also, the figures for the FRP in [16] and in [18] were 10% and -1%, respectively. In data set [3], this molecule came in with an EC20 of 30 µM. In addition, the APD95 in [10] was -9%; in data set [20], 0.7%; in [11] it was -28%; in [14] it was 5%.
Consider `CCN(CC)CCNC(=O)c1cc(Cl)c(N)cc1OC` [METOCLOPRAMIDE], for which the figures for the FRP in data set [22] and in [4] were 17% and 33%, respectively. The figures for the APD95 in data set [23] and in data set [11] were 1% and -17%, respectively. Besides, the CT in data set [2] is on record as 17%. Also, the CT entry in data set [7] is “inactive”. In addition, the Vmax is on record as -25% in data set [24] and -3% in data set [25]. In addition, the EC20 in data set [26] was found to be 10 µM.
In the case of `CCN(CC)CCCNC(=O)c1c(C)[nH]c(C)c1C`, the APD95 in [27] is on record as 6%; in [30], 3.7%; in [32], 5%; in [14] it was 4%. Moreover, the figures for the FRP in data set [28] and in data set [4] were 4% and 16%, respectively. For the same molecule, the Vmax in data set [15] was -37%; in data set [29], -13%; in [21] it was -14%. Moreover, in data set [31], the EC20 entry is “Not reached”. In addition, the CT in data set [5] was -3%; in data set [7] it was “Minimal”.
In the case of `CCN(CC)CCCNC(=O)c1cc2ccccc2[nH]1`, the FRP in data set [22] and in data set [35] was 5% in each case. The CT is -11% in data set [2] and “Minimal” in data set [34]. The same molecule displayed an EC20 in data set [33] of 26 µM. Further, the Vmax in data set [25] is recorded as -7%; in data set [21], -13%; in data set [37], -13%. Besides, the results for the APD95 in [11], in data set [36] and in [14] were -14%, 9.6% and 16%, respectively.

(Values after ChEMBL document CHEMBL1124429, “Heterocyclic analogues of benzamide antiarrhythmic agents” (J Med Chem, 1989).)
